Compound activity from PubChem BioAssay.
C-LANA FP – blocks KSHV LANA C-terminal domain binding to DNA; MBP-C-LANA/FAM-LBS DNA binding, fluorescence polarization; inhibition, % at 9 µM; 0.078% of 340,000 active; AID 504423;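 active means highest replicate inhibition at or above 60% at 9 µM, even if other replicates fall short; inactive means all replicates below 60% inhibition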;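 further: 0% = neutral control wells and 100% = 4 µM acridine orange control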
Keap1-Nrf2 PPI – inhibitors of human Keap1-Nrf2 protein-protein interaction. Keap1 Kelch-Nrf2 peptide fluorescence polarization, 1536-well. inhibition, % at 9.4 µM. 0.15% of 340,000 active; in the data active means inhibition above about 12%;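 further: human Keap1 Kelch domain with fluorescein labeled Nrf2 9mer peptide probe; 0% = neutral control wells and 100% = peptide positive control; higher means more block of Keap1 binding to Nrf2 peptide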
Target sequence (Q14145 whole entry, looked up, the tested form may be a part): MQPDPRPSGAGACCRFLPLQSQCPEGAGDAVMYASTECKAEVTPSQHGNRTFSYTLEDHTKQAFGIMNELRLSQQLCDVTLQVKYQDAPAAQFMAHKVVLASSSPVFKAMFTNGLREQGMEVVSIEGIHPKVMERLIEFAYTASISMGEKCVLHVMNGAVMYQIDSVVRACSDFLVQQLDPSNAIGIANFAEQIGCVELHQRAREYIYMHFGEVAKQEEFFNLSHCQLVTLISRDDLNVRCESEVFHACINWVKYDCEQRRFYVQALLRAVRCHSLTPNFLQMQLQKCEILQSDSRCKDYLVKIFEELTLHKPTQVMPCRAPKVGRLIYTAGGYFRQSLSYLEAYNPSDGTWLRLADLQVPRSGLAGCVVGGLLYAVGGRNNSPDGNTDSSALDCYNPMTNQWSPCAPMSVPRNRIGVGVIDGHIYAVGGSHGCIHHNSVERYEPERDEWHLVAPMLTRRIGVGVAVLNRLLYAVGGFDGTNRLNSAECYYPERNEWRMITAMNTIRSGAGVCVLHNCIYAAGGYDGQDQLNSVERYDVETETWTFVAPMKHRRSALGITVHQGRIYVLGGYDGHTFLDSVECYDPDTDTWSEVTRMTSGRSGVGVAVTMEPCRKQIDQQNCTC
RTF Ca sens inh – cardiac RTF calcium desensitization | IANBD-labeled cardiac RTF, Ca2+ fluorescence | inhibition, % at 7.15 µM | 0.12% of 340,000 active;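 active means inhibition above the mean inhibition of all tested compounds plus 3 SD, cut at about 17% in these data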;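 further: assay run at fixed EC70 calcium of 1.6 mM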
CAL PDZ FP-1 – blocks peptide binding to human CAL PDZ domain. Q9HD26. purified CAL PDZ, TMR-peptide fluorescence polarization, 1 h. inhibition, % at 20 µM. 0.02% of 330,000 active;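 active means highest replicate inhibition of at least 40%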;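 further: plate controls were DMSO neutral control wells for no effect and unlabeled competitor peptide control wells for full effect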
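material = purified tagged CAL PDZ domain construct (CerCALP) | compound dosing = 20 µM, one dose | times = 1 h at RT | measured by = fluorescence polarization from S- and P-plane intensities, G-factor corrected | read-out = inhibition from polarization loss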
CAL PDZ FP-2 – CAL PDZ (human) peptide binding inhibition; Q9HD26; inhibition, % at 24.9 µM; purified CAL PDZ, TMR-peptide fluorescence polarization, 1 h; AID 602252; 0.92% of 300,000 active;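 active means mean inhibition of at least 30% with at least half of replicates also reaching 30%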;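 further: 0% = DMSO neutral control and 100% = excess unlabeled competitor peptide PRC23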
RTF Ca sens act – increases calcium sensitivity of human cardiac regulated thin filaments; P19429+P45379; IANBD-labeled TnC RTF fluorescence at EC20 calcium; 0% EC20 calcium, 100% full calcium; activation, % at 7.2 µM; 0.24% of 340,000 active;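 active means activation above the mean over all tested compounds plus 3 SD, cut at about 30% in these data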;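 further: rise in fluorescence read as greater calcium sensitivity of cardiac thin filaments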
An asterisk follows results filed as active; i = inactive; x = no result given; + = active, no number. A selection: hits, their analogues and other compounds. The true share with any hit is near 1.3%.

SMILES | C-LANA FP | Keap1-Nrf2 PPI | RTF Ca sens inh | CAL PDZ FP-1 | CAL PDZ FP-2 | RTF Ca sens act
CCN(CC(=O)NC1CCS(=O)(=O)C1)S(=O)(=O)c1cc(Br)ccc1Br (centres undefined) | 0.7 | -0.5 | -8.3 | -1.6 | -1.3 | -3.1
Cn1c(=O)c(NC2CCCCC2)c2c3c(cccc31)C(=O)c1ccccc1-2 | 64.3 | 53.5* | i | 0.3 | 4.8 | 369.3*
O=C(CNC1CCCCC1)Nc1ccc([N+](=O)[O-])cc1C(=O)Nc1ccccc1F | -0.3 | -6.9 | 2.1 | -1.7 | 62.6* | -4.2
CCN1CCN(Cc2c(O)ccc3c2O/C(=C\C=C\c2ccccc2OC)C3=O)CC1 | 1.5 | -139.3 | -150.3 | -0.5 | -1.8 | 165.5*
CC1C2(C)OC(=N)C(C#N)(C(C)O2)C1(C#N)C#N (centres undefined) | 29.7 | 7.9 | -13.1 | 0.5 | 1.3 | 17.1
Cc1ccc(Cn2cnc3c(cnn3C(C)(C)C)c2=O)cc1 | 0.9 | -1.4 | 4.1 | -0.6 | 0.5 | 1.9
O=C(CC1SCCNC1=O)Nc1cccc(Cl)c1 (centres undefined) | -0.7 | 5.8 | 3.8 | -0.6 | -1.9 | -6.7
O=C(CCCN1C(=O)/C(=C\c2cccs2)SC1=S)Nc1ccc(O)cc1C(=O)O | -0.1 | -7.4 | -2.9 | -1.0 | -3.6 | -1.6
CSc1nc(C)cc(Oc2ccc(OCC(N)=O)nn2)n1 | -0.9 | 1.7 | -4.0 | 0.6 | -2.1 | -2.5
Nc1c(Cl)cc(-c2cn(CCC(=O)O)c(-c3ccc(Cl)nc3)n2)cc1Cl | -2.6 | -1.0 | -13.1 | 0.0 | -1.8 | 8.4
COc1ccccc1C(=O)N/N=C/C(C)=C/c1ccccc1 | -1.1 | 2.5 | -5.3 | 8.3 | 34.6* | -0.2
CN1CCN(C(=O)CC2C(=O)NCCN2Cc2ccc(-c3ccccc3)cc2)CC1 (centres undefined) | -0.1 | -1.9 | -5.1 | -0.7 | 71.3* | 0.7
CCCCNCc1cc(OC)c(OCC(N)=O)cc1Br | 0.4 | -3.5 | 0.1 | -0.7 | 0.8 | 2.5
CCOc1ccc(S(=O)(=O)N2Cc3ccccc3CC2C(=O)O)cc1 (centres undefined) | -0.7 | 0.0 | 1.5 | 0.8 | 51.0* | 2.4
Cc1ccccc1NC(=S)NCc1ccc2c(c1)OCO2 | -1.4 | -2.6 | 0.1 | -2.0 | -2.5 | 3.7
C=CCNC(=S)NCc1ccccc1OC | -1.2 | -3.5 | -4.2 | 0.3 | 69.9* | 3.4
O=C1c2cccc3cccc(c23)N1Cc1cccc(F)c1 | -0.6 | -3.7 | -21.0 | -3.4 | -3.0 | 4.1
COc1cccc(/C=C(\C#N)c2nc3ccccc3[nH]2)c1OCC(=O)O | -0.3 | -3.2 | -6.7 | -0.7 | -6.2 | -1.9
O=c1ccnc(Nc2ccc([N+](=O)[O-])cc2)[nH]1 | 1.0 | 7.0 | -9.1 | -0.6 | -3.2 | -3.3
N#C/C(=C\c1ccc(N2CCOCC2)o1)C(=O)Nc1ccc(O)cc1 | -63.5 | -221.6 | x | 0.6 | 4.0 | x
NC(=S)NNc1cc(Cl)cc(Cl)c1 | -0.1 | 0.2 | -2.4 | x | 97.0* | -2.3
O=C(NCCc1cccs1)c1cccs1 | -0.3 | -0.8 | 10.4 | -0.2 | x | 4.0
OCCC1CN(CC#Cc2ccccc2)CCN1C1CCCC1 (centres undefined) | 0.3 | -1.5 | 7.7 | -1.8 | 90.7* | 1.2
COc1ccc(C(C)(C)C)cc1NC(=O)COC(=O)C1=NNC(=O)CC1 | -2.0 | 0.3 | -4.2 | -0.1 | 133.0* | -0.3
Cc1cccc(N(CC(=O)NCc2ccc3c(c2)OCO3)C(=O)CCC(=O)Nc2ccccn2)c1C | -0.5 | 1.5 | -13.5 | -1.3 | 91.6* | -4.2
SMILES | C-LANA FP | Keap1-Nrf2 PPI | RTF Ca sens inh | CAL PDZ FP-1 | CAL PDZ FP-2 | RTF Ca sens act
COc1ccc(S(=O)(=O)N2CCOCC2)cc1C(=O)NCC(c1ccccc1)c1ccccc1 | -2.7 | -7.1 | -4.8 | -0.7 | 42.0* | 1.0
CCOC(=O)C1=C(O)/C(=C/c2cn(CC(=O)NCC3CCCO3)c3ccccc23)SC1=Nc1ccc(C)cc1 (centres undefined) | 20.5 | -7.1 | -19.8 | 1.1 | 0.3 | 134.7*
CC1CCCN(C(=O)COC(=O)CNC(=O)c2sc3ccccc3c2Cl)C1 (centres undefined) | 0.9 | -0.6 | 2.4 | -1.0 | -5.5 | -3.9
CCC(CO)Oc1cc(NC(=O)Cc2ccccc2F)c2ncn(C(C)C)c2c1 (centres undefined) | -0.9 | -1.3 | -3.6 | -1.2 | -1.1 | 0.9
CN(C(=O)COC(=O)c1ccc(S(=O)(=O)N2CCOCC2)cc1)C1CCCCC1 | -0.4 | -3.0 | -13.5 | -0.3 | 2.2 | -0.6
O=C(NCCc1ccc(F)cc1)c1coc(=O)c(Br)c1 | -0.1 | 3.7 | -7.8 | 0.3 | 5.8 | -0.1
N#CCCOC1(C#CCN2CCCC2)CCCCC1 | 1.8 | 0.1 | -6.7 | -0.7 | -3.5 | -0.8
Cc1ccccc1C(=O)c1cccn1CC(=O)NCc1ccccc1Cl | 0.6 | -5.0 | -0.9 | 0.1 | x | -1.9
CC(NC(=O)CCNC(=O)c1ccc(Br)cc1)c1ccc(S(N)(=O)=O)cc1 (centres undefined) | -1.8 | 1.1 | -6.7 | -2.5 | -2.0 | 0.6
O=C(Oc1ccccc1)N1CCOCC1 | 1.3 | -1.1 | 0.9 | 13.1 | 74.0* | 1.6
O=C(N/N=C1/CC2C=CCC12)c1cccs1 (centres undefined) | -2.1 | -2.6 | 1.6 | -1.1 | 42.0* | -0.8
O=c1[nH]c(=O)n(C2CCCCCC2)c(O)c1C=NCc1ccc(F)cc1 | -1.3 | 0.2 | -7.5 | -6.8 | 34.0* | -8.0
COc1ccc(C(c2c(NC(=O)c3ccco3)sc(C)c2C)N2CCOCC2)cc1 (centres undefined) | -3.1 | 1.6 | 7.8 | 2.5 | 4.8 | -5.5
O=C(/C=C/c1ccco1)NCc1ccc2c(c1)OCO2 | 1.0 | -1.6 | -6.1 | -0.5 | 1.6 | 6.3
N#C/C(=C/c1ccc(N2CCOCC2)o1)C(=O)NC1CCCCC1 | -31.0 | -119.8 | -65.8 | -2.2 | 1.4 | 50.4*
CC(NC(=O)c1ccc(Br)o1)C1CC2CCC1C2 (centres undefined) | 0.4 | -2.1 | -6.9 | 0.1 | -3.8 | 4.4
CCCN(CC(=O)Nc1ccccc1C)C(=O)c1cccc(S(=O)(=O)N2CCN(c3ccccc3)CC2)c1 | 0.5 | 5.0 | 2.4 | -2.2 | -1.6 | -9.1
COc1cccc(C(=O)Nc2ccc3nc4n(c(=O)c3c2)CCCC4)c1 | -0.5 | -5.3 | -9.1 | -1.6 | 63.1* | -1.6
O=C(Cn1cccc1C(=O)c1ccccc1)NCc1ccccc1Cl | -0.5 | 1.0 | -9.6 | -0.5 | + | -0.8
Cc1cc(C(=O)COc2ccccc2C(N)=O)c(C)n1C | -0.1 | -1.5 | -0.1 | -0.7 | 1.4 | -0.5
